Activity calls are given as the source filed them. No cut-off for these calls is given here. Square brackets hold non-standard residues; d marks the D form. Peptide text beside a SMILES is read from it. Hyp = O=C(O)[C@@H]1C[C@@H](O)CN1; Ahx = NCCCCCC(=O)O
Legend:
[1] = Downregulation of BRD4 protein expression in human MDA-MB-231 cells assessed as fold change in remaining BRD4 level at 10 uM incubated for 24 hrs by immunoblotting analysis (reference value: 1); assay type: functional
Procedure, shortened: (§1)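 Cells treated with peptide (10 μM) for 24 h. Lysates in Tris/NaCl/EDTA/1% Triton X-100, run on 10% SDS-PAGE and immunoblotted with ECL detection. β-actin as loading control. Three repeats, quantified against untreated cells.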

[2] = Downregulation of JMJD6 protein expression in human MDA-MB-231 cells assessed as fold change in remaining JMJD6 level at 10 uM incubated for 24 hrs by immunoblotting analysis (reference value: 1); assay type: functional; procedure, shortened: as §1
[3] = Downregulation of […] protein expression in human MDA-MB-231 cells assessed as fold change in […] at 10 uM incubated for 24 hrs by immunoblotting analysis (reference value: 1); assay type: functional; procedure, shortened: as §1
[4] = test system: Mus musculus; experiment: Downregulation of CCND1 mRNA expression in BALB/c mouse tumor xenografted with human MCF7 cells at 25 mg/kg, ip administered every 2 days by RT-qPCR analysis; assay type: functional, organism-based
[5] = test system: Mus musculus; experiment: Downregulation of BRD4 mRNA expression in BALB/c mouse tumor xenografted with human MDA-MB-231 cells at 25 mg/kg, ip administered every 2 days by RT-qPCR analysis; assay type: functional, organism-based
[6] = test system: MCF7; experiment: Inhibition of cell migration in human MCF7 cells at 10 uM incubated for 24 hrs in presence of 5 uM JQ1 by inverted microscopic assay; assay type: functional, cell-based
Procedure, shortened: (§2)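 Cells are seeded at 5 × 10^5/well and scratched at 80–90% confluence. They are kept in serum-free medium with peptide (10 μM); partner agents are JQ1 5 μM, iJMJD6 10 μM, or ICI 2.5 μM. Wound area is imaged by inverted microscope at 0 and 12 or 24 h. Wound closure % = (A0−A1)/A0 × 100. Three biological repeats.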

[7] = test system: MCF7; experiment: Inhibition of cell migration in human MCF7 cells at 10 uM incubated for 24 hrs by inverted microscopic assay; assay type: functional, cell-based; procedure, shortened: as §2
[8] = Toxicity in BALB/c mouse xenografted with human MCF7 cells assessed as change in heart morphology at 12.5 mg/kg, ip administered every 2 days in presence of 50 mg/kg JQ1; assay type: organism-based; details: in vivo, 48 h
[9] = Toxicity in BALB/c mouse xenografted with human MCF7 cells assessed as change in liver morphology at 12.5 mg/kg, ip administered every 2 days in presence of 50 mg/kg JQ1; assay type: organism-based; details: in vivo, 48 h
[10] = Toxicity in BALB/c mouse xenografted with human MCF7 cells assessed as change in lung morphology at 12.5 mg/kg, ip administered every 2 days in presence of 50 mg/kg JQ1; assay type: organism-based; details: in vivo, 48 h
[11] = Toxicity in BALB/c mouse xenografted with human MDA-MB-231 cells assessed as change in heart morphology at 12.5 mg/kg, ip administered every 2 days in presence of 50 mg/kg JQ1; assay type: organism-based; details: in vivo, 48 h
Procedure, shortened: (§3)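 Female BALB/c nude mice (4–6 weeks) carried sc MDA-MB-231 xenografts (5 × 10^6 cells) and were randomized at about 50 mm3. Peptide (12.5 mg/kg ip in saline) and JQ1 (50 mg/kg ip, DMSO/10% HPBCD 1:10) were given every 2 days, alone or combined. Body weight was recorded, and heart, liver, spleen, lung and kidney morphology and weight were assessed.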

[12] = Toxicity in BALB/c mouse xenografted with human MDA-MB-231 cells assessed as change in liver morphology at 12.5 mg/kg, ip administered every 2 days in presence of 50 mg/kg JQ1; assay type: organism-based; details: in vivo, 48 h; procedure, shortened: as §3
[13] = Toxicity in BALB/c mouse xenografted with human MDA-MB-231 cells assessed as change in liver weight at 12.5 mg/kg, ip administered every 2 days in presence of 50 mg/kg JQ1; assay type: organism-based; details: in vivo, 48 h; procedure, shortened: as §3
[14] = test system: MDA-MB-231; experiment: Antiproliferative activity against human MDA-MB-231 cells at 10 uM incubated for 1 week in presence of JMJD6 inhibitor by CellTiter 96 Aqueous One Solution based assay; assay type: functional, cell-based; details: time 1.0 weeks
Procedure, shortened: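 Cells seeded at 2 × 10^3/well and treated with peptide (10 μM) alone or combined with JQ1 (5 μM), iJMJD6 (10 μM) or ICI (2.5 μM), as the line states. Viability read by MTS reagent, 1 h at 37 °C, A490. Three biological repeats.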

[15] = Toxicity in BALB/c mouse xenografted with human MCF7 cells assessed as change in spleen at 12.5 mg/kg, ip administered every 2 days in presence of 12.5 mg/kg JMJD6 inhibitor; assay type: organism-based; details: in vivo, 48 h
Procedure, shortened: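 Female BALB/c nude mice carried MCF7 xenografts (5 × 10^6 cells sc, E2 10–2 M brushed every 2 days) and were randomized at about 50 mm3. Peptide was given at 12.5 mg/kg ip every 2 days, and iJMJD6 (DMSO/PBS 1:20) at 12.5 mg/kg ip every other day, alone or combined. Body and organ weights were recorded.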

[16] = test system: MCF7; experiment: Antitumor activity against human MCF7 cells xenografted in BALB/c nude mouse assessed as reduction in tumor volume at 12.5 mg/kg, ip administered every 2 days in presence of 2.5 mg/kg fulvestrant; assay type: functional, organism-based
Procedure, shortened: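 MCF7 xenografts in female BALB/c nude mice on E2 (10^-2 M, every 2 days), randomised at ~50 mm3. Peptide 12.5 mg/kg ip every 2 days with fulvestrant 2.5 mg/kg sc (DMSO/corn oil 1:10) every 6 days. Caliper volume (1/2 × L × W²); tumours weighed at the end.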

[17] = test system: T47D; experiment: Inhibition of colony formation in human T47D cells at 10 uM incubated for 2 weeks in presence of tamoxifen by crystal violet staining based assay; assay type: functional, cell-based
Procedure, shortened: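 Cells are seeded at 1 × 10^3/well and treated with peptide (10 μM) for 2 weeks, alone or with JQ1 5 μM, iJMJD6 10 μM, ICI 2.5 μM, or tamoxifen 3 μM (tamoxifen-resistant lines). Colonies are stained with crystal violet, dissolved in 10% acetic acid, and read at 590 nm. Three biological repeats.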

[18] = Downregulation of JMJD6 protein expression in BALB/c mouse tumor xenografted with human MCF7 cells assessed as fold change in remaining JMJD6 level at 25 mg/kg, ip administered every 2 days by immunoblotting analysis; assay type: functional
Procedure, shortened: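 Tumours taken from xenograft mice dosed with peptide at 25 mg/kg ip every 2 days. […] Three repeats.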

[19] = Downregulation of c-Myc protein expression in BALB/c mouse tumor xenografted with human MCF7 cells assessed as fold change in remaining c-Myc level at 25 mg/kg, ip administered every 2 days by immunoblotting analysis; assay type: functional
Procedure, shortened: (§4)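 Female BALB/c nude mice (4–6 weeks) carry subcutaneous MCF7 or MDA-MB-231 grafts (5 × 10^6 cells). MCF7 mice are brushed with E2 (10–2 M) every 2 days. Dosing starts at ~50 mm3: peptide in normal saline, ip every 2 days. Tumour lysates are immunoblotted with β-actin as loading control; repeated three times.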

[20] = Downregulation of c-Myc protein expression in BALB/c mouse tumor xenografted with human MDA-MB-231 cells assessed as fold change in remaining c-Myc level at 25 mg/kg, ip administered every 2 days by immunoblotting analysis; assay type: functional; procedure, shortened: as §4

Molecule	fold change (FC) [1]	fold change (FC) [2]	fold change (FC) [3]	Activity [4]	Activity [5]	inhibition [6]	inhibition [7]	Activity [8]	Activity [9]	Activity [10]	Activity [11]	Activity [12]	Activity [13]	Activity [14]	Activity [15]	Activity [16]	inhibition [17]	fold change (FC) [18]	fold change (FC) [19]	fold change (FC) [20]
H-YGRKKRRQRRRRNQKFKCGE-OH	1.06	1.04	0.72	Active	inactive	Active	Active	Non-Toxic	Non-Toxic	Non-Toxic	Non-Toxic	Non-Toxic	Non-Toxic	Active	Non-Toxic	Active	Active	0.71	0.27	0.22
CC[C@H](C)[C@H](NC(=O)[C@H](Cc1ccc(O)cc1)NC(=O)[C@@H]1C[C@@H](O)CN1C(=O)[C@H](C)NC(=O)[C@@H](NC(=O)CCCCCNC(=O)[C@H](CCC(=O)O)NC(=O)CNC(=O)[C@H](CS)NC(=O)[C@H](CCCCN)NC(=O)[C@H](Cc1ccccc1)NC(=O)[C@H](CCCCN)NC(=O)[C@H](CCC(N)=O)NC(=O)[C@H](CC(N)=O)NC(=O)[C@H](CCCNC(=N)N)NC(=O)[C@H](CCCNC(=N)N)NC(=O)[C@H](CCCNC(=N)N)NC(=O)[C@H](CCCNC(=N)N)NC(=O)[C@H](CCC(N)=O)NC(=O)[C@H](CCCNC(=N)N)NC(=O)[C@H](CCCNC(=N)N)NC(=O)[C@H](CCCCN)NC(=O)[C@H](CCCCN)NC(=O)[C@H](CCCNC(=N)N)NC(=O)CNC(=O)[C@@H](N)Cc1ccc(O)cc1)[C@@H](C)CC)C(=O)O (H-YGRKKRRQRRRRNQKFKCGE[Ahx]IA[Hyp]YI-OH)	0.55	0.38	0.68	Active	inactive	Active	Active	Non-Toxic	Non-Toxic	Non-Toxic	Non-Toxic	Non-Toxic	Non-Toxic	Active	Non-Toxic	Active	Active	0.4	0.38	0.44

From ChEMBL document CHEMBL5543129, “Peptide Inhibitor Targeting the Extraterminal Domain in BRD4 Potently Suppresses Breast Cancer Both In Vitro and In Vivo” (J Med Chem, 2024)
